This is an account of results in ChEMBL document CHEMBL1132183 (J Med Chem, 1999).

pKi: −log10 of the molar value.

Assay [1] deals with T1, Alpha-1B adrenergic receptor (Homo sapiens, UniProt P35368).
T1 sequence (P35368 whole entry): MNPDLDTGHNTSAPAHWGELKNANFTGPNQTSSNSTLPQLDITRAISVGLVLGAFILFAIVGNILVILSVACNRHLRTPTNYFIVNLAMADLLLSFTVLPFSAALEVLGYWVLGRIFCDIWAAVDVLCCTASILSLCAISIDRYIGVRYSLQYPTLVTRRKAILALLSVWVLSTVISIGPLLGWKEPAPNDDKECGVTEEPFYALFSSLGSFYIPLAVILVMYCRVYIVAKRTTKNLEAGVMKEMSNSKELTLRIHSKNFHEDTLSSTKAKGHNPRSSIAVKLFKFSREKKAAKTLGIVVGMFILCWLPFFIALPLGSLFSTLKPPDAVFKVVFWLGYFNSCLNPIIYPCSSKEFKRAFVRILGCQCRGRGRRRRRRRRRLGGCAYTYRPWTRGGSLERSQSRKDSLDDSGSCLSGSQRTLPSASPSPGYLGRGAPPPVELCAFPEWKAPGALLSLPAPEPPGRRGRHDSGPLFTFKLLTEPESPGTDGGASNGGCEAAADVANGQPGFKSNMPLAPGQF
The experiment in a line: Displacement of [3H]prazosin from human cloned Alpha-1B adrenergic receptor. A digest of the protocol: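 CHO cells stably transfected with each human α1 subtype; 30 μg membrane protein in 50 mM Tris-HCl pH 7.4 with 0.1–0.4 nM [3H]prazosin, 30 min at 25 °C. Competitors 1 pM–10 μM. Nonspecific binding defined with 10 μM phentolamine. Filtration, scintillation counting. Ki by Cheng–Prusoff; 2–3 experiments in triplicate.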
(Displacement assays read how much labelled ligand stays bound in the presence of the test substance.)

Assay [2] addresses T2, 5-hydroxytryptamine receptor 1A (Homo sapiens) (UniProt P08908).
T2 sequence (whole entry): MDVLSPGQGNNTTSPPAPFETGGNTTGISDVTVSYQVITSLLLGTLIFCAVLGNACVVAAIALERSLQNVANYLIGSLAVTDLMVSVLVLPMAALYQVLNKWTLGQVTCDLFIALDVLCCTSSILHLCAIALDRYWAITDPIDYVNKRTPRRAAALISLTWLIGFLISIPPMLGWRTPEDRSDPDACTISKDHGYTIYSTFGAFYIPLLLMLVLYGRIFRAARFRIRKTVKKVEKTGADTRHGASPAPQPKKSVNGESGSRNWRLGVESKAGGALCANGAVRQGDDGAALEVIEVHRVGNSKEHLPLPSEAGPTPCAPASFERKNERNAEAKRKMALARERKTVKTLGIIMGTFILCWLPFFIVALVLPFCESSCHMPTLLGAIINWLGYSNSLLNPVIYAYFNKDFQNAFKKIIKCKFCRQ
The experiment in a line: Eudisimic ratio(ER) is the antilog of the defference between the pKb and pD2 values against 5-hydroxytryptamine 1A receptor. In kind it is functional. A digest of the protocol:
(§1)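 Eudismic ratio is the antilog of the difference between the pKb (functional α1 tissue assays) or pD2 (5-HT1A [35S]GTPγS stimulation) of the eutomer and that of its distomer.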

The target of assay [3] is T1, Alpha-1B adrenergic receptor. In words: Ability to displace [3H]prazosin from human cloned Alpha-1B adrenergic receptor. A digest of the protocol:
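Competition binding at cloned human α1 subtypes stably expressed in CHO cells: membranes (30 μg protein) incubated 30 min at 25 °C in 50 mM Tris-HCl pH 7.4 with 0.1–0.4 nM [3H]prazosin and competitor (1 pM–10 μM). Nonspecific binding with 10 μM phentolamine; filtration and scintillation counting. Ki by Cheng–Prusoff; 2–3 experiments in triplicate.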

Assay [4] deals with Serotonin 2 (5-HT2) receptor (Rattus norvegicus, UniProt P30994+P08909+P14842). In words: Displacement of [3H]ketanserin from rat brain 5-hydroxytryptamine 2 receptor. A digest of the protocol:
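Rat cerebral cortex membranes (male Sprague–Dawley) in Tris-HCl pH 7.4 with 10 μM pargiline and 0.1% ascorbic acid were incubated 20 min at 37 °C with 0.7–1.3 nM [3H]ketanserin (5-HT2A). Nonspecific binding was defined by 2 μM ketanserin. Bound label was counted after filtration, and Ki was derived by Cheng–Prusoff.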

The target of assay [5] is T3, Alpha-1A adrenergic receptor (Rattus norvegicus) (UniProt P43140).
T3 sequence (whole entry): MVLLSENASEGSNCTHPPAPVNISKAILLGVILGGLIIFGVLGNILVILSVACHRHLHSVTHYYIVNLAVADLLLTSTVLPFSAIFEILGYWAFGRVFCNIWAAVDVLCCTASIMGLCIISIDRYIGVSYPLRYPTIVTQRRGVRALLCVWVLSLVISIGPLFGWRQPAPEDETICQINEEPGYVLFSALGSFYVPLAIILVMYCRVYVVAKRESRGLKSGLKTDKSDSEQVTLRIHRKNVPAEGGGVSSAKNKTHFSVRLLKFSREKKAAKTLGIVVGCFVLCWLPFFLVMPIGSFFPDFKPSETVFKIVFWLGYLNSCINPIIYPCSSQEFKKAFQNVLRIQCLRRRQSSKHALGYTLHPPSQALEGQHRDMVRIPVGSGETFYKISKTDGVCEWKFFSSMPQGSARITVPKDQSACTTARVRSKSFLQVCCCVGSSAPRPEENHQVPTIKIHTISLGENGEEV
In words: Eudisimic ratio(ER) is the antilog of the defference between the pKb and pD2 values against Alpha-1A adrenergic receptor. In short, it runs like this: as §1

The target in assay [6] is T4, Alpha-1B adrenergic receptor (Rattus norvegicus) (UniProt P15823).
T4 sequence (whole entry): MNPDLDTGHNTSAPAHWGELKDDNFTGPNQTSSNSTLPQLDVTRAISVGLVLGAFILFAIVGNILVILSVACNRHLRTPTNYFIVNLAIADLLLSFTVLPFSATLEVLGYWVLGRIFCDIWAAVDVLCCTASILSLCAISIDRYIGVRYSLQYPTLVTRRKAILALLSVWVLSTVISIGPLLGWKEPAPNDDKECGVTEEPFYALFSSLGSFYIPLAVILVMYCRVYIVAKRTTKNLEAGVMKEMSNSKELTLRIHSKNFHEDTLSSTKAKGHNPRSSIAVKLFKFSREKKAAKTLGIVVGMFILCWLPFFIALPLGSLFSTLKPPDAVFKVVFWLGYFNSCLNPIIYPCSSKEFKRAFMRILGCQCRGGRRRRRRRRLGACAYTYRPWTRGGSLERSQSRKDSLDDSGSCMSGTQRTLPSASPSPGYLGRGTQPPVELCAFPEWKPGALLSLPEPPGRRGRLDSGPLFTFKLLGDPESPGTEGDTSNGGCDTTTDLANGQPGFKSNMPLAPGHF
The experiment in a line: Eudisimic ratio(ER) is the antilog of the defference between the pKb and pD2 values against alpha-1B-adrenoceptor subtype. In kind it is functional. A digest of the protocol:
as §1

Assay [7] addresses T3, Alpha-1A adrenergic receptor (Rattus norvegicus). The experiment in a line: Eudisimic ratio(ER) is the antilog of the defference between the pKb and pD2 values against Alpha-1A adrenergic receptor subtype. In short, it runs like this: as §1

Usually pKi stands for the Ki on a negative log10 scale, so that one unit is a factor of ten. Turning to `O[C@@H]1[C@H](NC[C@@H]2COc3ccccc3O2)CC[C@H]1Oc1ccccc1`, the pKi in assay [1] was 7.03.

As to `O[C@@H]1[C@H](NC[C@H]2COc3ccccc3O2)CC[C@H]1Oc1ccccc1`, the ER in assay [2] was 123; in assay [5] it was above 35; in assay [6] it was 49. The pKi in assay [3] is 7.33. Also, the “Log Ki” value in assay [4] was below -6.

For `O[C@H]1[C@@H](NC[C@H]2COc3ccccc3O2)CC[C@@H]1Oc1ccccc1`, the ER in assay [7] worked out at 3; in assay [6], 11. For the same compound, the “Log Ki” value in assay [4] is given as below -6. In assay [1], this compound showed a pKi of 5.74.

In turn, `O[C@H]1[C@@H](NC[C@@H]2COc3ccccc3O2)CC[C@@H]1Oc1ccccc1` showed a pKi in assay [1] below 6.00.
